This is an account of results in ChEMBL document CHEMBL1145205, “Synthesis and biological evaluation of 1,2,4-triazinylphenylalkylthiazolecarboxylic acid esters as cytokine-inhibiting antedrugs with strong bronchodilating effects in an animal model of asthma” (J Med Chem, 2005).

Data set [1] deals with PBL. The experiment in a line: Percent inhibition of interleukin-5 production in human whole blood assay after 10e-7 M treatment. It is filed as functional.
Data set [2] in a line: Percent conversion of compound in human lung S9 fraction after 60 min of administration. The format is ADME. As to conditions: read-out: Conversion. Put shortly:
(§1)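 Test compound at 10^-6 M incubated at 37 °C in phosphate buffered saline with human liver S9 (10 µg protein/ml) or human lung S9 (50 µg protein/ml); samples taken at 0, 15 and 60 min; parent compound quantified by LC-MS/MS using MRM transition of parent to daughter ion; percent converted after 60 min.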

Data set [3] in a line: Percent conversion of compound in human liver fraction after 60 min of administration. The format is ADME, tissue-based. As to conditions: read-out: Conversion. Put shortly: as §1
The test system of data set [4] is PBL. The experiment in a line: Percent inhibition of interleukin-5 production in human whole blood assay after 10e-6 M treatment. It is filed as functional.

As to `CC(C)(c1nc(-c2ccccc2)c(C(=O)OCCc2ccccc2)s1)c1c(Cl)cc(-n2ncc(=O)[nH]c2=O)cc1Cl`, the figures for the Inhibition in the data set on PBL [1] and in the data set on PBL [4] were 62% and 88%, respectively. For the same compound, the values for the metabolised at 1 h in data set [2] and in data set [3] were 24% and 94%, respectively.
In the case of `COC(=O)c1sc(C(C)(C)c2c(Cl)cc(-n3ncc(=O)[nH]c3=O)cc2Cl)nc1-c1ccccc1`, the Inhibition in the data set with PBL [1] amounted to 84%; with PBL [4], 93%. For the same compound, the metabolised at 1 h in data set [2] is 47%; in data set [3], 49%.
Regarding `CC(C)=CCOC(=O)c1sc(C(C)(C)c2c(Cl)cc(-n3ncc(=O)[nH]c3=O)cc2Cl)nc1-c1ccccc1`, the Inhibition in the data set with PBL [1] was found to be 55%; in the data set on PBL [4], 73%. The metabolised at 1 h turned out to be 6% in data set [2] and 65% in data set [3].
In the same order, the values of `CC(C)(C)OC(=O)c1sc(C(C)(C)c2c(Cl)cc(-n3ncc(=O)[nH]c3=O)cc2Cl)nc1-c1ccccc1` are 79%, 89%, 0% and 7%.
On the same counts, the results for `CCCOC(=O)c1sc(C(C)(C)c2c(Cl)cc(-n3ncc(=O)[nH]c3=O)cc2Cl)nc1-c1ccccc1` are 69%, 96%, 23% and 68%.
`CC(C)(c1nc(-c2ccccc2)c(C(=O)OCCCO)s1)c1c(Cl)cc(-n2ncc(=O)[nH]c2=O)cc1Cl`: the values for the Inhibition in the data set with PBL [1] and in the data set with PBL [4] were 58% and 83%, respectively. Besides, the metabolised at 1 h was found to be 8% in data set [2] and 76% in data set [3].
As for `CCCCCOC(=O)c1sc(C(C)(C)c2c(Cl)cc(-n3ncc(=O)[nH]c3=O)cc2Cl)nc1-c1ccccc1`, the Inhibition with PBL [1] stood at 54%; in the data set on PBL [4] it was 91%. For the same compound, the metabolised at 1 h was found to be 32% in data set [2] and 72% in data set [3].
For `CCCCOC(=O)c1sc(C(C)(C)c2c(Cl)cc(-n3ncc(=O)[nH]c3=O)cc2Cl)nc1-c1ccccc1`, the figures for the Inhibition in the data set on PBL [1] and in the data set with PBL [4] were 51% and 88%, respectively. In addition, the metabolised at 1 h was 18% in data set [2] and 86% in data set [3].
For `CC(C)OC(=O)c1sc(C(C)(C)c2c(Cl)cc(-n3ncc(=O)[nH]c3=O)cc2Cl)nc1-c1ccccc1`, the results for the Inhibition with PBL [1] and in the data set on PBL [4] were 85% and 94%, respectively. Besides, the metabolised at 1 h was found to be 1% in data set [2] and 10% in data set [3].
On the same counts, the results for `CC(C)(c1nc(-c2ccccc2)c(C(=O)OCCO)s1)c1c(Cl)cc(-n2ncc(=O)[nH]c2=O)cc1Cl` are 66%, 93%, 0% and 1%.
Consider `CC(C)COC(=O)c1sc(C(C)(C)c2c(Cl)cc(-n3ncc(=O)[nH]c3=O)cc2Cl)nc1-c1ccccc1`, for which the values for the Inhibition in the data set with PBL [1] and in the data set with PBL [4] were 56% and 90%, respectively. Further, the metabolised at 1 h in data set [2] was 27%; in data set [3], 80%.
Turning to `CC(C)(c1nc(-c2ccccc2)c(C(=O)OCC(F)(F)F)s1)c1c(Cl)cc(-n2ncc(=O)[nH]c2=O)cc1Cl`, the Inhibition with PBL [1] amounted to 75%; in the data set with PBL [4], 92%. Also, the metabolised at 1 h in data set [2] stood at 36%; in data set [3], 38%.
In the same order, the values of `CC(C)(c1nc(-c2ccccc2)c(C(=O)OCCOc2ccccc2)s1)c1c(Cl)cc(-n2ncc(=O)[nH]c2=O)cc1Cl` are 70%, 83%, 21% and 73%.
In the same order, the values of `CCOC(=O)c1sc(C(C)(C)c2c(Cl)cc(-n3ncc(=O)[nH]c3=O)cc2Cl)nc1-c1ccccc1` are 67%, 94%, 17% and 29%.
In the same order, the values of `C=CCOC(=O)c1sc(C(C)(C)c2c(Cl)cc(-n3ncc(=O)[nH]c3=O)cc2Cl)nc1-c1ccccc1` are 69%, 96%, 23% and 68%.
Regarding `CC(C)(c1nc(-c2ccccc2)c(C(=O)OCC#N)s1)c1c(Cl)cc(-n2ncc(=O)[nH]c2=O)cc1Cl`, the Inhibition is reported as 74% in the data set with PBL [1] and 91% in the data set on PBL [4]. In addition, the metabolised at 1 h is 34% in data set [2] and 61% in data set [3].
In the same order, the values of `CC(=O)COC(=O)c1sc(C(C)(C)c2c(Cl)cc(-n3ncc(=O)[nH]c3=O)cc2Cl)nc1-c1ccccc1` are 57%, 85%, 19% and 64%.
With `CC#CCOC(=O)c1sc(C(C)(C)c2c(Cl)cc(-n3ncc(=O)[nH]c3=O)cc2Cl)nc1-c1ccccc1`, the Inhibition in the data set on PBL [1] was 96%; with PBL [4], 100%. Besides, the metabolised at 1 h in data set [2] amounted to 3%; in data set [3], 1%.
On the same counts, the results for `CC(C)(c1nc(-c2ccccc2)c(C(=O)OCC2CC2)s1)c1c(Cl)cc(-n2ncc(=O)[nH]c2=O)cc1Cl` are 56%, 92%, 27% and 87%.
As for `CC(C)(c1nc(-c2ccccc2)c(C(=O)O)s1)c1c(Cl)cc(-n2ncc(=O)[nH]c2=O)cc1Cl`, the Inhibition with PBL [1] and with PBL [4] was 0% throughout. Moreover, the metabolised at 1 h in data set [2] and in data set [3] was 0% each time.
With `C#CCOC(=O)c1sc(C(C)(C)c2c(Cl)cc(-n3ncc(=O)[nH]c3=O)cc2Cl)nc1-c1ccccc1`, the Inhibition in the data set with PBL [1] is on record as 87%; in the data set with PBL [4], 90%. The metabolised at 1 h in data set [2] came out at 20%; in data set [3], 55%.
